From ChEMBL document CHEMBL4261538, “Synthesis and molecular docking studies of xanthone attached amino acids as potential antimicrobial and anti-inflammatory agents” (Medchemcomm, 2017)
Converted amounts (≈) assume the structure as drawn. The source made the active and inactive calls. No cut-off for these calls is given here.

Assays:
Staphylococcus aureus [1] = test: Antibacterial activity against Staphylococcus aureus at 25 ug/ml incubated for 24 hrs by agar well diffusion method; assay type: functional; details: read-out: DIZ
In short: (§1)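 Bacteria grown in nutrient broth at 37 °C for 24 h, then subcultured at room temperature. Compounds dissolved in DMSO at 5 mg mL⁻¹ and 5–20 µL added to 6 mm wells, giving 25, 50, 75, 100 µg per well. Gentamicin was the positive control and DMSO the negative control. Plates held at 37 °C for 24 h, then inhibition zone diameter (mm) measured. Values are means of three determinations.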

Staphylococcus aureus [2] = test: Antibacterial activity against Staphylococcus aureus at 50 ug/ml incubated for 24 hrs by agar well diffusion method; assay type: functional; details: read-out: DIZ; in short: as §1
Staphylococcus aureus [3] = test: Antibacterial activity against Staphylococcus aureus at 75 ug/ml incubated for 24 hrs by agar well diffusion method; assay type: functional; details: read-out: DIZ; in short: as §1
Staphylococcus aureus [4] = test: Antibacterial activity against Staphylococcus aureus at 100 ug/ml incubated for 24 hrs by agar well diffusion method; assay type: functional; details: read-out: DIZ; in short: as §1
Bacillus subtilis [5] = test: Antibacterial activity against Bacillus subtilis at 25 ug/ml incubated for 24 hrs by agar well diffusion method; assay type: functional; details: for zone of inhibition at 25 µg/mL: read-out: DIZ; in short: as §1
Bacillus subtilis [6] = test: Antibacterial activity against Bacillus subtilis at 50 ug/ml incubated for 24 hrs by agar well diffusion method; assay type: functional; details: for zone of inhibition at 50 µg/mL: read-out: DIZ; in short: as §1
Bacillus subtilis [7] = test: Antibacterial activity against Bacillus subtilis at 75 ug/ml incubated for 24 hrs by agar well diffusion method; assay type: functional; details: read-out: DIZ; in short: as §1
Bacillus subtilis [8] = test: Antibacterial activity against Bacillus subtilis at 100 ug/ml incubated for 24 hrs by agar well diffusion method; assay type: functional; details: read-out: DIZ; in short: as §1
Escherichia coli [9] = test: Antibacterial activity against Escherichia coli at 25 ug/ml incubated for 24 hrs by agar well diffusion method; assay type: functional; details: read-out: DIZ; in short: as §1
Escherichia coli [10] = test: Antibacterial activity against Escherichia coli at 50 ug/ml incubated for 24 hrs by agar well diffusion method; assay type: functional; details: read-out: DIZ; in short: as §1
Escherichia coli [11] = test: Antibacterial activity against Escherichia coli at 75 ug/ml incubated for 24 hrs by agar well diffusion method; assay type: functional; details: read-out: DIZ; in short: as §1
Escherichia coli [12] = test: Antibacterial activity against Escherichia coli at 100 ug/ml incubated for 24 hrs by agar well diffusion method; assay type: functional; details: read-out: DIZ; in short: as §1
Klebsiella pneumoniae [13] = test: Antibacterial activity against Klebsiella pneumoniae at 25 ug/ml incubated for 24 hrs by agar well diffusion method; assay type: functional; details: for zone of inhibition at 25 µg/mL: read-out: DIZ; in short: as §1
Klebsiella pneumoniae [14] = test: Antibacterial activity against Klebsiella pneumoniae at 50 ug/ml incubated for 24 hrs by agar well diffusion method; assay type: functional; details: for zone of inhibition at 50 µg/mL: read-out: DIZ; in short: as §1
Klebsiella pneumoniae [15] = test: Antibacterial activity against Klebsiella pneumoniae at 75 ug/ml incubated for 24 hrs by agar well diffusion method; assay type: functional; details: for zone of inhibition at 75 µg/mL: read-out: DIZ; in short: as §1
Klebsiella pneumoniae [16] = test: Antibacterial activity against Klebsiella pneumoniae at 100 ug/ml incubated for 24 hrs by agar well diffusion method; assay type: functional; details: for zone of inhibition at 100 µg/mL: read-out: DIZ; in short: as §1
Aspergillus niger [17] = test: Antifungal activity against Aspergillus niger at 25 ug/ml incubated for 48 hrs by agar well diffusion method; assay type: functional; details: read-out: DIZ
In short: (§2)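 Compounds dissolved in DMSO at 5 mg mL⁻¹ and 5–20 µL added to 6 mm wells, giving 25, 50, 75, 100 µg per well. Bavistin was the positive control and DMSO the negative control. Plates incubated at 28 °C for 48 h, then inhibition zone diameter (mm) measured. Values are means of three determinations.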

Aspergillus niger [18] = test: Antifungal activity against Aspergillus niger at 50 ug/ml incubated for 48 hrs by agar well diffusion method; assay type: functional; details: read-out: DIZ; in short: as §2
Aspergillus niger [19] = test: Antifungal activity against Aspergillus niger at 75 ug/ml incubated for 48 hrs by agar well diffusion method; assay type: functional; details: read-out: DIZ; in short: as §2
Aspergillus niger [20] = test: Antifungal activity against Aspergillus niger at 100 ug/ml incubated for 48 hrs by agar well diffusion method; assay type: functional; details: read-out: DIZ; in short: as §2
Candida albicans [21] = test: Antifungal activity against Candida albicans at 25 ug/ml incubated for 48 hrs by agar well diffusion method; assay type: functional; details: for zone of inhibition at 25 µg/mL: read-out: DIZ; in short: as §2
Candida albicans [22] = test: Antifungal activity against Candida albicans at 50 ug/ml incubated for 48 hrs by agar well diffusion method; assay type: functional; details: for zone of inhibition at 50 µg/mL: read-out: DIZ; in short: as §2
Candida albicans [23] = test: Antifungal activity against Candida albicans at 75 ug/ml incubated for 48 hrs by agar well diffusion method; assay type: functional; details: read-out: DIZ; in short: as §2
Candida albicans [24] = test: Antifungal activity against Candida albicans at 100 ug/ml incubated for 48 hrs by agar well diffusion method; assay type: functional; details: read-out: DIZ; in short: as §2
Fusarium oxysporum [25] = test: Antifungal activity against Fusarium oxysporum at 25 ug/ml incubated for 48 hrs by agar well diffusion method; assay type: functional; details: for zone of inhibition at 25 µg/mL: read-out: DIZ; in short: as §2
Fusarium oxysporum [26] = test: Antifungal activity against Fusarium oxysporum at 50 ug/ml incubated for 48 hrs by agar well diffusion method; assay type: functional; details: for zone of inhibition at 50 µg/mL: read-out: DIZ; in short: as §2
Fusarium oxysporum [27] = test: Antifungal activity against Fusarium oxysporum at 75 ug/ml incubated for 48 hrs by agar well diffusion method; assay type: functional; details: read-out: DIZ; in short: as §2
Fusarium oxysporum [28] = test: Antifungal activity against Fusarium oxysporum at 100 ug/ml incubated for 48 hrs by agar well diffusion method; assay type: functional; details: read-out: DIZ; in short: as §2
Erythrocyte = test: Anti-inflammatory activity in human RBC assessed as inhibition of hypotonic solution-induced hemolysis after 10 mins by spectrophotometric method; assay type: functional, cell-based
In short: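 Human blood (heparinized) washed with 0.9% saline, packed cells made into a 40% v/v stock in isotonic phosphate buffer (154 mM NaCl, 10 mM sodium phosphate, pH 7.4). Stock RBC mixed with hypotonic buffer (50 mM NaCl, 10 mM phosphate, pH 7.4) plus sample at 20–100 µg mL⁻¹.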

| Structure (SMILES) | zone of inhibition at 25 µg/mL (Staphylococcus aureus [1]) [mm] | zone of inhibition at 50 µg/mL (Staphylococcus aureus [2]) [mm] | zone of inhibition at 75 µg/mL (Staphylococcus aureus [3]) [mm] | zone of inhibition at 100 µg/mL (Staphylococcus aureus [4]) [mm] | zone of inhibition at 25 µg/mL (Bacillus subtilis [5]) [mm] | zone of inhibition at 75 µg/mL (Bacillus subtilis [7]) [mm] | zone of inhibition at 100 µg/mL (Bacillus subtilis [8]) [mm] | zone of inhibition at 25 µg/mL (Escherichia coli [9]) [mm] | zone of inhibition at 50 µg/mL (Escherichia coli [10]) [mm] | zone of inhibition at 75 µg/mL (Escherichia coli [11]) [mm] | zone of inhibition at 100 µg/mL (Escherichia coli [12]) [mm] | zone of inhibition at 25 µg/mL (Aspergillus niger [17]) [mm] | zone of inhibition at 50 µg/mL (Aspergillus niger [18]) [mm] | zone of inhibition at 75 µg/mL (Aspergillus niger [19]) [mm] | zone of inhibition at 100 µg/mL (Aspergillus niger [20]) [mm] | zone of inhibition at 75 µg/mL (Candida albicans [23]) [mm] | zone of inhibition at 100 µg/mL (Candida albicans [24]) [mm] | zone of inhibition at 75 µg/mL (Fusarium oxysporum [27]) [mm] | zone of inhibition at 100 µg/mL (Fusarium oxysporum [28]) [mm] | IC50 (Erythrocyte) [µg/mL] | further results |
| --- | --- | --- | --- | --- | --- | --- | --- | --- | --- | --- | --- | --- | --- | --- | --- | --- | --- | --- | --- | --- | --- |
| Cl.NCC(=O)Oc1ccc2c(=O)c3ccccc3oc2c1 | 10 | 15 | 19 | 23 | 10 | 21 | 26 | 12 | 17 | 21 | 24 | 7 | 10 | 14 | 17 | 16 | 20 | 14 | 17 | 70 | zone of inhibition at 50 µg/mL (Bacillus subtilis [6]): 15 mm; zone of inhibition at 25 µg/mL (Klebsiella pneumoniae [13]): 17 mm; zone of inhibition at 50 µg/mL (Klebsiella pneumoniae [14]): 22 mm; zone of inhibition at 75 µg/mL (Klebsiella pneumoniae [15]): 27 mm; zone of inhibition at 100 µg/mL (Klebsiella pneumoniae [16]): 30 mm; zone of inhibition at 25 µg/mL (Candida albicans [21]): 9 mm; zone of inhibition at 50 µg/mL (Candida albicans [22]): 11 mm; zone of inhibition at 25 µg/mL (Fusarium oxysporum [25]): 7 mm; zone of inhibition at 50 µg/mL (Fusarium oxysporum [26]): 10 mm |
| CC(C)[C@H](N)C(=O)Oc1ccc2c(=O)c3ccccc3oc2c1.Cl | 14 | 17 | 21 | 24 | 10 | 20 | 24 | 11 | 15 | 19 | 23 | 9 | 12 | 17 | 21 | 16 | 19 | 19 | 21 | 82 | zone of inhibition at 50 µg/mL (Bacillus subtilis [6]): 15 mm; zone of inhibition at 25 µg/mL (Klebsiella pneumoniae [13]): 16 mm; zone of inhibition at 50 µg/mL (Klebsiella pneumoniae [14]): 12 mm; zone of inhibition at 75 µg/mL (Klebsiella pneumoniae [15]): 21 mm; zone of inhibition at 100 µg/mL (Klebsiella pneumoniae [16]): 27 mm; zone of inhibition at 25 µg/mL (Candida albicans [21]): 8 mm; zone of inhibition at 50 µg/mL (Candida albicans [22]): 11 mm; zone of inhibition at 25 µg/mL (Fusarium oxysporum [25]): 10 mm; zone of inhibition at 50 µg/mL (Fusarium oxysporum [26]): 15 mm |
| O=c1c2ccccc2oc2cc(O)ccc12 | 4 | 7 | 11 | 14 | – | 6 | 10 | 3 | 7 | 11 | 13 | 4 | 7 | 9 | 11 | 6 | 10 | 5 | 9 | 90 (≈ 424 µM) | diameter of the inhibition zone (DIZ) (Bacillus subtilis [5]): inactive; diameter of the inhibition zone (DIZ) (Bacillus subtilis [6]): inactive; diameter of the inhibition zone (DIZ) (Klebsiella pneumoniae [13]): inactive; diameter of the inhibition zone (DIZ) (Klebsiella pneumoniae [14]): inactive; diameter of the inhibition zone (DIZ) (Klebsiella pneumoniae [15]): inactive; diameter of the inhibition zone (DIZ) (Klebsiella pneumoniae [16]): inactive; diameter of the inhibition zone (DIZ) (Candida albicans [21]): inactive; diameter of the inhibition zone (DIZ) (Candida albicans [22]): inactive; diameter of the inhibition zone (DIZ) (Fusarium oxysporum [25]): inactive; diameter of the inhibition zone (DIZ) (Fusarium oxysporum [26]): inactive |
| C[C@H](N)C(=O)Oc1ccc2c(=O)c3ccccc3oc2c1.Cl | 9 | 13 | 19 | 22 | 11 | 19 | 23 | 15 | 19 | 22 | 26 | 8 | 12 | 15 | 18 | 15 | 17 | 16 | 18 | 78 | zone of inhibition at 50 µg/mL (Bacillus subtilis [6]): 16 mm; zone of inhibition at 25 µg/mL (Klebsiella pneumoniae [13]): 8 mm; zone of inhibition at 50 µg/mL (Klebsiella pneumoniae [14]): 16 mm; zone of inhibition at 75 µg/mL (Klebsiella pneumoniae [15]): 23 mm; zone of inhibition at 100 µg/mL (Klebsiella pneumoniae [16]): 28 mm; zone of inhibition at 25 µg/mL (Candida albicans [21]): 7 mm; zone of inhibition at 50 µg/mL (Candida albicans [22]): 12 mm; zone of inhibition at 25 µg/mL (Fusarium oxysporum [25]): 6 mm; zone of inhibition at 50 µg/mL (Fusarium oxysporum [26]): 10 mm |
